{"source": "paper PMC2413043", "about": "(The Journal of Experimental Medicine, 2008)", "key": {"[1]": {"test_system": "IL-1β", "assay": "IL-1β in media of primary macrophages by ELISA", "assay_type": "cell-based, mouse", "conditions": "TSA and LPS, 4 h, n = 2 ± SD", "summary_of_the_method": "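Primary peritoneal macrophages collected by PBS lavage from resting WT or MKP-1−/− mice, not thioglycolate-elicited; the mice were on a C57BL/6J background. Cells stimulated with TSA, LPS or both. After 4 h, TNF-α and IL-1β in the media were measured by ELISA; n = 2, mean ± SD.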"}, "[2]": {"test_system": "MKP-1", "assay": "MKP-1 expression in RAW cells by immunoblot", "assay_type": "cell-based, mouse", "conditions": "LPS and TSA 1 h"}, "[3]": {"test_system": "TNF-α", "assay": "Serum TNF-α by ELISA in LPS-treated mice", "assay_type": "in vivo, mouse", "conditions": "TSA daily from day −2, LPS day 0, serum 2 h after LPS, n = 2 ± SD"}, "[4]": {"test_system": "TNF-α and IL-1β", "assay": "Liver TNF-α and IL-1β mRNA by RT-PCR", "assay_type": "in vivo, mouse", "conditions": "liver 4 h after LPS, two representative mice", "summary_of_the_method": "(§1)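 Mice were dosed with TSA each day from day −2 and challenged with LPS on day 0. Liver RNA was harvested 4 h after LPS. RT-PCR was run for TNF-α and IL-1β, or for COX-2 and CXCL2, with two mice per group.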"}, "[5]": {"test_system": "COX-2 and CXCL2", "assay": "Liver COX-2 and CXCL2 expression by RT-PCR", "assay_type": "in vivo, mouse", "conditions": "4 h after LPS, n = 2", "summary_of_the_method": "as §1"}, "[6]": {"test_system": "MKP-1", "assay": "MKP-1 acetylation, [3H]sodium acetate labelled RAW cells", "assay_type": "cell-based, mouse", "conditions": "[3H]sodium acetate 1 h, TSA 0.5 h, 100 ng/ml LPS 0–3 h", "summary_of_the_method": "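RAW 264.7 cells metabolically labelled with [3H]sodium acetate for 1 h, plus TSA for 0.5 h, then LPS 100 ng/ml for 0–3 h. Lysates were immunoprecipitated with anti-MKP-1 and resolved by SDS-PAGE. Acetylation was detected by autoradiography; MKP-1 was immunoblotted as loading control.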"}, "[7]": {"test_system": "ERK1/2", "assay": "Phosphorylation of ERK1/2 by immunoblot in RAW cells", "assay_type": "cell-based, mouse", "conditions": "RAW cells pretreated 30 ng/ml TSA 1 h, 100 ng/ml LPS 30 min", "summary_of_the_method": "(§2)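 RAW 264.7 cells (DME, 10% FBS) pretreated with TSA 30 ng/ml for 1 h, then LPS 100 ng/ml for 30 min. Whole-cell lysates were immunoblotted with antibodies to phosphorylated and total forms of the MAPK in question.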"}, "[8]": {"test_system": "MKP-1 and p38", "assay": "MKP-1/p38 association by co-immunoprecipitation in RAW cells", "assay_type": "cell-based, mouse", "conditions": "co-IP", "summary_of_the_method": "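RAW 264.7 cells were treated with LPS and/or TSA for 1 h. Lysates were immunoprecipitated with anti-p38 or anti-MKP-1, and precipitates were immunoblotted reciprocally for MKP-1 or p38. The experiment was repeated twice.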"}, "[9]": {"test_system": "phospho-p38", "assay_type": "cell-based", "conditions": "MKP-1 immunoprecipitated from RAW cells treated with LPS and TSA 4 h", "summary_of_the_method": "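RAW 264.7 cells grown in DME with 10% FBS were treated with LPS plus TSA, or with control, for 4 h. Endogenous MKP-1 was immunoprecipitated from the lysates and incubated with recombinant phospho-p38 or phospho-ERK1. Remaining phosphorylation was detected by immunoblotting with phospho-p38 or phospho-ERK antibodies. The amount of phospho-substrate added was shown as an input lane.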"}, "[10]": {"test_system": "NF-κB pathway", "assay": "LPS activation of the NF-κB pathway", "assay_type": "cell-based", "conditions": "Fig. S2"}, "[11]": {"test_system": "MKP-1", "assay": "MKP-1 acetylation in mouse liver by immunoprecipitation", "assay_type": "in vivo", "conditions": "TSA pretreatment 4 h, LPS 16 h; IP MKP-1, blot Ac-Lys", "summary_of_the_method": "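Mice pretreated with TSA for 4 h, then given LPS for 16 h. Liver lysates were immunoprecipitated with anti-MKP-1 and immunoblotted with anti-acetyl-lysine or anti-MKP-1.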"}, "[12]": {"test_system": "p38", "assay": "Phospho-p38 in RAW cells with MKP-1 siRNA or control siRNA", "assay_type": "cell-based, mouse", "summary_of_the_method": "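RAW cells stably transfected with vectors encoding hairpin siRNA against MKP-1 nucleotides 67–85 or 743–761, or a control sequence, with separate clones isolated. Knockdown was confirmed by MKP-1 immunoblot. Clones were treated with LPS and TSA, and lysates were immunoblotted for NOS2 and MAPK family members, including phospho-p38.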"}, "[13]": {"test_system": "NOS2", "assay": "Liver NOS2 protein by immunoblot", "assay_type": "in vivo, mouse", "conditions": "TSA pretreatment 4 h, LPS 16 h", "summary_of_the_method": "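Mice were pretreated with increasing amounts of TSA for 4 h, then given LPS for 16 h. Liver was harvested and its lysate immunoblotted for NOS2, with MEK1 as the loading control.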"}, "[14]": {"test_system": "MKP-1 KO mice", "assay": "LPS-induced mortality in MKP-1 KO mice", "assay_type": "in vivo, mouse", "conditions": "LPS 20 mg/kg; n = 5; P = 0.17 LPS vs. LPS with TSA"}, "[15]": {"test_system": "JNK1/2", "assay": "Phosphorylation of JNK1/2 by immunoblot in RAW cells", "assay_type": "cell-based, mouse", "conditions": "RAW cells pretreated 30 ng/ml TSA 1 h, 100 ng/ml LPS 30 min", "summary_of_the_method": "as §2"}, "[16]": {"test_system": "MKK3/6", "assay": "Phosphorylation of MKK3/6 by immunoblot in RAW cells", "assay_type": "cell-based, mouse", "conditions": "TSA 30 ng/ml 1 h and/or LPS 100 ng/ml 30 min", "summary_of_the_method": "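RAW 264.7 cells grown in DME with 10% FBS were pretreated with TSA 30 ng/ml for 1 h, then given LPS 100 ng/ml for 30 min. Lysates were immunoblotted with phospho-specific antibodies to MAPK cascade members (phospho-MKK3/6, phospho-Elk-1).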"}, "[17]": {"test_system": "p38", "assay": "Phospho-p38 in MEFs from MKP-1 heterozygous or KO mice", "assay_type": "cell-based, mouse", "conditions": "LPS and TSA 30 min", "summary_of_the_method": "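Embryonic fibroblasts from MKP-1+/− or MKP-1−/− mice, grown in DME with 10% FBS, were treated with LPS and TSA for 30 min. Lysates were immunoblotted for phospho-p38 and total p38.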"}, "[18]": {"test_system": "COX-2 and CXCL2", "assay": "COX-2 and CXCL2 expression by RT-PCR in RAW cells", "assay_type": "cell-based, mouse", "conditions": "LPS and TSA, Fig. 1 H and Fig. S1", "summary_of_the_method": "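RAW 264.7 cells grown in DME with 10% FBS and penicillin/streptomycin. Cells exposed to LPS, TSA or both for 4 h, then assessed for COX-2 and CXCL2 expression by RT-PCR.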"}, "[19]": {"test_system": "WT mice", "assay": "LPS-induced mortality in WT mice", "assay_type": "in vivo, mouse", "conditions": "Fig. S4 B"}, "[20]": {"test_system": "MKP-1 and p300", "assay": "MKP-1 interaction with p300 by co-immunoprecipitation in RAW cells", "assay_type": "cell-based, mouse", "conditions": "RAW cells treated with TSA; IP p300, blot MKP-1"}}, "note": "“Also recorded” adds a separate entry of the source."}
{"molecule": "CC(/C=C/C(=O)NO)=C\\[C@@H](C)C(=O)c1ccc(N(C)C)cc1", "note": "[TSA, trichostatin A]", "values": [{"measurement": "decrease of IL-1β, MKP-1 KO macrophages", "setting": "[1]", "result": 34, "unit": "%"}, {"measurement": "decrease of IL-1β, WT macrophages", "setting": "[1]", "result": 85, "unit": "%"}, {"measurement": "MKP-1 expression", "setting": "[2]", "result": "increases the expression of MKP-1 levels"}, {"measurement": "decrease of serum TNF-α, MKP-1−/− mice", "setting": "[3]", "result": 22, "unit": "%"}, {"measurement": "LPS-induced IL-1β mRNA in liver", "setting": "[4]", "result": "decreases"}, {"measurement": "LPS-induced TNF-α mRNA in liver", "setting": "[4]", "result": "decreases"}, {"measurement": "COX-2 expression in liver", "setting": "[5]", "result": "slightly increases"}, {"measurement": "CXCL2 expression in liver", "setting": "[5]", "result": "slightly increases"}, {"measurement": "MKP-1 acetylation", "setting": "[6]", "result": "increases MKP-1 acetylation"}, {"measurement": "LPS-induced phosphorylation of ERK1/2", "setting": "[7]", "result": "decreases"}, {"measurement": "association between p38 and MKP-1", "setting": "[8]; LPS and TSA 1 h", "result": "increases the association between p38 and MKP-1 in cells"}, {"measurement": "interaction between MKP-1 and p38, TSA alone", "setting": "[8]; TSA without LPS", "result": "increases the interaction between MKP-1 and p38, even in the absence of LPS"}, {"measurement": "removal of phosphate from recombinant phospho-p38 by MKP-1", "setting": "[9]", "result": "enhances the ability of MKP-1 to remove phosphate groups from recombinant phospho-p38"}, {"measurement": "LPS activation of the NF-κB pathway", "setting": "[10]", "result": "does not affect LPS activation of the NF-κB pathway"}, {"measurement": "LPS-triggered IκBα degradation", "setting": "[10]", "result": "slightly increases"}, {"measurement": "LPS-triggered p65 nuclear translocation", "setting": "[10]", "result": "slightly increases"}, {"measurement": "NF-κB transactivation of the NOS2 promoter", "setting": "[10]", "result": "slightly increases"}, {"measurement": "κB-binding activity", "setting": "[10]", "result": "slightly increases"}, {"measurement": "acetylation of MKP-1 in liver", "setting": "[11]", "result": "increases acetylation of MKP-1 in vivo"}, {"measurement": "LPS-induced phospho-p38, control siRNA cells", "setting": "[12]; RAW cells expressing control hairpin RNA, LPS and TSA", "result": "limits this increase"}, {"measurement": "effect of TSA on phospho-p38, MKP-1 siRNA cells", "setting": "[12]; RAW cells with siRNA of MKP-1, LPS and TSA", "result": "siRNA of MKP-1 blocks the effect of TSA"}, {"measurement": "NOS2 steady-state protein levels in liver", "setting": "[13]", "result": "decreases NOS2 steady-state protein levels in liver"}, {"measurement": "mortality after LPS, effect of TSA, MKP-1 KO mice", "setting": "[14]", "result": "minimal and insignificant effect on mortality; also recorded: small protective effect on MKP-1^−/− mouse mortality"}, {"measurement": "LPS-induced phosphorylation of JNK1/2", "setting": "[15]", "result": "not JNK1/2"}, {"measurement": "phosphorylation of MKK3/6", "setting": "[16]", "result": "does not affect phosphorylation of the upstream MAPKK MKK3/6"}, {"measurement": "phospho-p38 levels, heterozygous vs MKP-1 KO MEFs", "setting": "[17]", "result": "decreases phospho-p38 levels in heterozygous cells, but not in MKP-1 KO cells"}, {"measurement": "COX-2 expression", "setting": "[18]", "result": "slightly increases"}, {"measurement": "CXCL2 expression", "setting": "[18]", "result": "slightly increases"}, {"measurement": "mortality after LPS, dose response to TSA", "setting": "[19]", "result": "decreases mortality after LPS in a dose-responsive manner"}, {"measurement": "MKP-1 association with p300", "setting": "[20]", "result": "MKP-1 associates with p300 in TSA-treated macrophages"}]}
